{
  "source": "paper PMC12318036",
  "about": "(Nature Communications, 2025)",
  "key": {"[1]": {"test_system": "TPCs", "test": "Cell", "type": "cell-based, human", "details": "forskolin, then H89 2HCl (10 μM), then (S)-(-)-Bay K8644 (10 μM); F-actin, p-MLC2^Ser15, collagen contraction; n = 3", "how_it_was_run": "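A commercial collagen gel contraction kit was used. Harvested pericytes (5 × 10^6) were mixed 1:4 v/v with collagen solution and polymerised at 37 °C for 1 h. Medium was then added over each lattice and gels were incubated for 2 days. Gel size (contraction index) was measured at 48 h by image analysis.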"}, "[2]": {"test_system": "L-type calcium channel in TPCs", "test": "Calcium imaging", "type": "cell-based, human", "details": "H89 2HCl 10 μM; Fluo-4AM; n = 3"}, "[3]": {"test_system": "tumor vessels", "test": "Two-photon vasoconstriction assay of tumor vessels exposed to U46619", "type": "in vivo, mouse", "details": "MC-38-luc-LM3 orthotopic tumor, two-photon microscopy, U46619 10 min; n = 6"}, "[4]": {"test_system": "intracellular calcium of TPCs", "test": "Intravital GCaMP6 calcium imaging in TPCs treated with U46619", "type": "in vivo, mouse", "details": "PC^lin-KO-GCaMP6 mice compared with PC^lin-GCaMP6 mice; n = 6"}, "[5]": {"test_system": "tumor vessels", "test": "Intravital imaging of RBC velocity and vessel diameter change post-U46619", "type": "in vivo, mouse", "details": "n = 6", "how_it_was_run": "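Tumor-bearing mice received FITC-dextran i.v. before imaging. The exposed tumor was viewed with a 4× objective. A rapid line scan (735 lines per second) bisected the central axis of the capillary lumen, so that moving RBCs appeared as oblique shadows. Blood velocity was derived as Δx/Δt.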"}},
  "data": [
    {"smiles": "Cl.Cl.O=S(=O)(NCCNC/C=C/c1ccc(Br)cc1)c1cccc2cnccc12", "note": "[H89 2HCl]", "values": [
      {"measurement": "contraction of TPCLM^gNKX2-3+PDE1C", "setting": "[1]", "result": "suppressed"},
      {"measurement": "calcium currents in TPCNM^NKX2-3+siPDE1C", "setting": "[2]", "result": "reduced calcium currents"},
      {"measurement": "forskolin-increased calcium currents in TPCLM^siNKX2-3+PDE1C", "setting": "[2]", "result": "reversed"}
    ]},
    {"smiles": "CCCCC[C@H](O)/C=C/[C@@H]1[C@@H](C/C=C\\CCCC(=O)O)[C@H]2CO[C@@H]1C2", "note": "[U46619, 9,11-dideoxy-9α,11α-methanoepoxy prostaglandin F2α]", "values": [
      {"measurement": "change of capillary diameter after U46619 treatment, PC^lin mice", "setting": "[3]", "result": "no obvious change"},
      {"measurement": "reduction of capillary diameter after U46619 treatment, PC^lin-KO mice", "setting": "[3]", "result": "~ 20%"},
      {"measurement": "response of intracellular Ca^2+ of TPCs to U46619", "setting": "[4]", "result": "significantly increased"},
      {"measurement": "tumor blood velocity after exposure to U46619, PC^lin-KO mice", "setting": "[5]; compared with before treatment", "result": "significantly decreased"},
      {"measurement": "vascular diameter after exposure to U46619, PC^lin-KO mice", "setting": "[5]; compared with before treatment", "result": "significantly decreased"},
      {"measurement": "tumor blood velocity and vascular diameter before and post-treatment with U46619, PC^lin mice", "setting": "[5]", "result": "no significant difference"}
    ]}
  ]
}
